Measurements reported in ChEMBL document CHEMBL1124956, “Renin inhibitors based on dipeptide analogues. Incorporation of the hydroxyethylene isostere at the P2/P3 sites” (J Med Chem, 1990).

Biological target: T1, Renin (Homo sapiens, UniProt P00797)
T1 sequence (P00797 whole entry): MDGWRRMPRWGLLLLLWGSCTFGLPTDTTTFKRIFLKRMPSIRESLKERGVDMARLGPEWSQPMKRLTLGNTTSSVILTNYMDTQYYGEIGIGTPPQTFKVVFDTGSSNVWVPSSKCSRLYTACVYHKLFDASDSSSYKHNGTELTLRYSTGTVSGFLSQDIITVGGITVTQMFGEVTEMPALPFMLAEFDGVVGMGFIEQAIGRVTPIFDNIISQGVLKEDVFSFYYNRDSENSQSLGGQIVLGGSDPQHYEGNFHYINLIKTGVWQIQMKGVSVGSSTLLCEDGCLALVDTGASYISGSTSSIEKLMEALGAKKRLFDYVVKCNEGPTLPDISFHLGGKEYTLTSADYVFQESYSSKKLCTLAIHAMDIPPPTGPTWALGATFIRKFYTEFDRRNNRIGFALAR
Test: In vitro inhibitory activity against human renal renin using radioimmunoassay for angiotensin I production
Method in brief: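 Purified human renin enzyme, assayed in maleate buffer at pH 6.0. The remaining conditions follow a previously published protocol.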

Structure (SMILES)	IC50
C=C(C[C@H](O)[C@H](CC1CCCCC1)NC(=O)C(CCCCC)CC(O)[C@H](Cc1ccccc1)NC(=O)OC(C)(C)C)C(=O)NCC(C)C (stereo not given in full)	0.019 µM
C=CCCCC(C[C@@H](O)[C@H](Cc1ccccc1)NC(=O)OC(C)(C)C)C(=O)N[C@@H](CC1CCCCC1)[C@@H](O)[C@@H](CO)CC(C)C (stereo not given in full)	0.012 µM
C=C(C[C@H](O)[C@H](CC1CCCCC1)NC(=O)C(CC(C)C)CC(O)[C@H](Cc1ccccc1)NC(=O)OC(C)(C)C)C(=O)NCC(C)C (stereo not given in full)	0.025 µM
C=C(C[C@H](O)[C@H](CC1CCCCC1)NC[C@H](C)C[C@@H](O)[C@H](Cc1ccccc1)NC(=O)OC(C)(C)C)C(=O)NCC(C)C	> 10 µM
C=C(C[C@H](O)[C@H](CC1CCCCC1)NC(=O)[C@@H](C)C[C@@H](O)[C@H](Cc1ccccc1)NC(=O)OC(C)(C)C)C(=O)NCC(C)C	0.1 µM
C=C(C[C@H](O)[C@H](CC1CCCCC1)NC(=O)[C@@H](C[C@@H](O)[C@H](Cc1ccccc1)NC(=O)OC(C)(C)C)Cn1ccnn1)C(=O)NCC(C)C	0.095 µM
C=C(C[C@H](O)[C@H](CC1CCCCC1)NC(=O)[C@H](C)C[C@@H](O)[C@H](Cc1ccccc1)NC(=O)OC(C)(C)C)C(=O)NCC(C)C	0.02 µM
C=C(C[C@H](O)[C@H](CC1CCCCC1)NC(=O)[C@@H](C[C@H](O)[C@H](Cc1ccccc1)NC(=O)OC(C)(C)C)Cn1ccnn1)C(=O)NCC(C)C	2.7 µM
C=C(C[C@H](O)[C@H](CC1CCCCC1)NC(=O)C(CCCCCC)CC(O)[C@H](Cc1ccccc1)NC(=O)OC(C)(C)C)C(=O)NCC(C)C (stereo not given in full)	0.07 µM
C=C(C[C@H](O)[C@H](CC1CCCCC1)NC(=O)[C@H](C)C[C@H](O)[C@H](Cc1ccccc1)NC(=O)OC(C)(C)C)C(=O)NCC(C)C	3 µM
C=C(C[C@H](O)[C@H](CC1CCCCC1)NC(=O)C(C)NC(=O)[C@H](Cc1ccccc1)NC(=O)OC(C)(C)C)C(=O)NCC(C)C (stereo not given in full)	0.01 µM
C=CCCCC(NC(=O)[C@H](Cc1ccccc1)NC(=O)OC(C)(C)C)C(=O)N[C@@H](CC1CCCCC1)[C@@H](O)CC(=C)C(=O)NCC(C)C (mixture of isomers)	0.018 µM
C=C(C[C@H](O)[C@H](CC1CCCCC1)NC(=O)C(C)CC(O)[C@H](Cc1ccccc1)NC(=O)OC(C)(C)C)C(=O)NCC(C)C (single isomer, unassigned)	0.02 µM

Molecules with a lower IC50, results first:

IC50	Structure (SMILES)
0.006 µM	C=C(C[C@H](O)[C@H](CC1CCCCC1)NC(=O)C(CC(C)C)NC(=O)[C@H](Cc1ccccc1)NC(=O)OC(C)(C)C)C(=O)NCC(C)C (stereo not given in full)
0.0055 µM	C=C(C[C@H](O)[C@H](CC1CCCCC1)NC(=O)C(CCCC)CC(O)[C@H](Cc1ccccc1)NC(=O)OC(C)(C)C)C(=O)NCC(C)C (stereo not given in full)
0.006 µM	CC(C)C[C@H](C[C@@H](O)[C@H](Cc1ccccc1)NC(=O)OC(C)(C)C)C(=O)N[C@@H](CC1CCCCC1)[C@@H](O)[C@@H](CO)CC(C)C
0.008 µM	C=CCCC[C@@H](C[C@@H](O)[C@H](Cc1ccccc1)NC(=O)OC(C)(C)C)C(=O)N[C@@H](CC1CCCCC1)[C@@H](O)CC(=C)C(=O)NCC(C)C
0.001 µM	C=CCCC[C@H](C[C@@H](O)[C@H](Cc1ccccc1)NC(=O)OC(C)(C)C)C(=O)N[C@@H](CC1CCCCC1)[C@@H](O)CC(=C)C(=O)NCC(C)C
0.002 µM	C=C(C[C@H](O)[C@H](CC1CCCCC1)NC(=O)C(Cc1c[nH]cn1)NC(=O)[C@H](Cc1ccccc1)NC(=O)OC(C)(C)C)C(=O)NCC(C)C (stereo not given in full)
0.002 µM	C=C(C[C@H](O)[C@H](CC1CCCCC1)NC(=O)C(CCCC)NC(=O)[C@H](Cc1ccccc1)NC(=O)OC(C)(C)C)C(=O)NCC(C)C (mixture of isomers)
